Results published in ChEMBL document CHEMBL1140917, “Structure-activity relationships of antitubercular nitroimidazoles. 1. Structural features associated with aerobic and anaerobic activities of 4- and 5-nitroimidazoles” (2009).
Values after ≈ are worked out from the molar mass of the structure shown.

What was measured:
[1] = system: Mycobacterium tuberculosis; assay: Ratio of Kcat/Km for Mycobacterium tuberculosis F420-dependent nitroreductase by Michaelis-Menten equation; set-up: unit not given here
How it was run: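 MBP-tagged Rv3547 (Ddn) expressed in E. coli (300 μM IPTG, 37 °C), amylose-affinity purified. F420H2 made enzymatically with Mtb FGD1, which was heat-inactivated (55°C, 15 min) and removed by ultrafiltration. Reactions in phosphate buffer pH 7.4, 50 μM F420, 0.6 μM enzyme, varying nitroimidazole concentrations, 25°C. Initial rates from absorbance gain at 400 nm (ε400 = 25.71 mM−1 cm−1).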

[2] = system: Mycobacterium tuberculosis; assay: Antimycobacterial activity against wild type Mycobacterium tuberculosis H37Rv ATCC 27294 after 2 weeks; assay type: functional; settings: 336 h
How it was run: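 Aerobic MIC99: Mtb H37Rv grown to OD 0.5 in 7H9 broth with 0.05% Tween 80, 0.2% glycerol, ADC; diluted 1:1000. Compounds from DMSO stocks, 2-fold series giving 8 dilutions (1000 μM – 7.8 μM). 2 weeks at 37°C, growth read macroscopically; MIC99 = concentration preventing 99% growth. Three independent determinations.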

[3] = system: Mycobacterium tuberculosis; assay: Antimycobacterial activity against wild type Mycobacterium tuberculosis H37Rv NRP-2 stage after 3 weeks under anaerobic condition; assay type: functional
How it was run: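 Early-log Mtb in glycerol-free Dubos broth diluted 100-fold, sealed tubes (headspace ratio 0.5), stirred 180 rpm 20 days to NRP-2 (methylene blue reference). Cells exposed to two-fold drug dilutions (1.95-500 μM) with DMSO control, anaerobically at 37°C for 7 days. Washed thrice, serially diluted, spotted on 7H11 agar; after 3 weeks at 37°C, MAC = 90% reduction in visible growth.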

Row | Structure (SMILES) | kcat/Km [1] | MIC [2] | MAC [3]
1 | O=[N+]([O-])c1cn2c(n1)OC[C@@H](O)C2 | 0.005 | > 100 µM | 250 µM
2 | FC(F)(F)Oc1ccc(CO[C@@H]2COc3nccn3C2)cc1 | – | > 160 µM | >500 µM
3 | O=[N+]([O-])c1cn2c(n1)OC[C@@H](OCc1ccc(OC(F)(F)F)cc1)C2 [PRETOMANID] | 0.145 | 0.8 µM (≈ 0.287 µg/mL) | 8 µM
4 | COc1ncc([N+](=O)[O-])n1CCO | – | > 100 µM | >500 µM
5 | O=[N+]([O-])c1cnc2n1C[C@H](O)CO2 | 0.003 | 12.5 µM (≈ 2.31 µg/mL) | 125 µM
6 | Cc1ncc([N+](=O)[O-])n1CCO [METRONIDAZOLE] | – | > 300 µM | 62.5 µM
7 | O=[N+]([O-])c1cn2c(n1)C=C[C@@H](OCc1ccc(OC(F)(F)F)cc1)C2 | 0.0476 | 25 µM (≈ 8.88 µg/mL) | 62.5 µM
8 | CO[C@@H]1COc2nc([N+](=O)[O-])cn2C1 | 0.0079 | > 125 µM | 250 µM
9 | COc1nc([N+](=O)[O-])cn1CCOCc1ccc(OC(F)(F)F)cc1 | 0.03 | 6.25 µM (≈ 2.26 µg/mL) | 250 µM
10 | Cc1nc([N+](=O)[O-])cn1CCOCc1ccc(OC(F)(F)F)cc1 | – | > 145 µM | >500 µM
11 | O=[N+]([O-])c1cnc2n1C[C@H](O)CC2 | – | > 100 µM | >500 µM
12 | Cc1nc([N+](=O)[O-])cn1CCO | – | > 300 µM | >500 µM
13 | O=[N+]([O-])c1cnc2n1C[C@@H](O)CC2 | – | > 100 µM | >100 µM
14 | O=[N+]([O-])c1cnc2n1C[C@H](OCc1ccc(OC(F)(F)F)cc1)CO2 | 0.0817 | 4 µM (≈ 1.44 µg/mL) | 31.25 µM
15 | O=[N+]([O-])c1cn2c(n1)CC[C@@H](OCc1ccc(OC(F)(F)F)cc1)C2 | 0.0235 | 25 µM (≈ 8.93 µg/mL) | 250 µM
16 | Cc1ncc([N+](=O)[O-])n1CCOCc1ccc(OC(F)(F)F)cc1 | 0.005 | > 145 µM | 250 µM
